Hits are enriched below; roughly 5.1% of the tested compounds scored in any of these assays.
NF-kB neuron act = raises NF-kB expression in human neuronal cells; AID 1239; 1.6% of 190,000 active; NF-kB reporter expression; active compounds read high; fold change at 12.5 µM; in the data active = fold change above about 3.3
STAT1 activator = STAT1 signaling activation | AID 932 | 2.6% of 200,000 active | activation (% of control), % at 5.5 µM | NIH 3T3 STAT1-luciferase reporter, IFN-gamma, luminescence; 100% = IFN-gamma alone, no compound;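 active = activation above the screen-wide mean activation plus 3 SD, cut at about 130% in these data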;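 note: raw ratio to IFN-gamma control signal so 100% means no change and 0% no light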
STAT3 inh = STAT3 signaling inhibition | U3A cells, IL-6 STAT3-luciferase reporter, luminescence; host cell line lacks STAT1 | inhibition, % at 5.5 µM | 0.89% of 190,000 active | AID 862;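 active = inhibition above the mean inhibition across all screened compounds plus 3 SD, cut at about 44% in these data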;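 note: 0% = DMSO only wells and 100% = 100 µM nifuroxazide control wells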
APP 5'UTR act = activates APP 5'UTR luciferase reporter. 1% of 190,000 active. AID 1276. SH-SY5Y APP 5'UTR luciferase reporter, luminescence; zero percent = DMSO vehicle wells. activation, % at 2 µM;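 active = activation above a set limit, based on mean plus 3 SD of controls, cut at about 140% in these data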
STAT3 activator = STAT3 signaling activation; U3A cells, IL-6 STAT3-luciferase reporter, luminescence; 100% = signal with IL-6 EC80 alone; activation (% of control), % at 5.6 µM; 0.91% of 190,000 active;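 active = activation above the screen-wide mean of compound activation plus 3 SD, cut at about 130% in these data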;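 note: 0% = background luminescence of wells with medium and substrate only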
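Material: human STAT1-deficient U3A cells with stable STAT3-luciferase reporter / Probe or stimulus: IL-6 stimulus at 33 ng/mL final / Schedule: 1 h compound pre-exposure, 6 h IL-6 stimulation, 37 °C / Technique: luminescence / Read-out basis: percent of IL-6-only median luminescence / Control set: IL-6-only high control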
STAT1 inh = inhibitors of IFN-gamma induced STAT1 signaling | NIH 3T3 STAT1-luciferase reporter, luminescence | inhibition, % at 5.5 µM | 0.35% of 200,000 active;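 active = inhibition above a set limit, the mean inhibition across all tested compounds plus 3 SD, cut at about 34% in these data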;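 note: 0% = IFN-gamma with DMSO and 100% = IFN-gamma with 300 µM nifuroxazide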
Starred values were filed as active, the others as inactive; . = no result shown.

SMILES	NF-kB neuron act	STAT1 activator	STAT3 inh	APP 5'UTR act	STAT3 activator	STAT1 inh
Cc1ccc(SCc2cc(=O)n3ccsc3n2)c(C)c1	2.2	134*	4	52	96	-38
CNc1cnn(-c2ccc(C)cc2)c(=O)c1Cl	2.6	129*	-7	70	108	-32
O=C(Oc1cccc(-c2cnc3ccccc3n2)c1)c1ccco1	3.5*	105	16	122	90	-5
Cc1cc(C(=O)CSc2nnc(-c3ccccc3)n2Cc2ccc3c(c2)OCO3)c(C)n1C	0.92	105	-1	8	103	-5
CCCC(=O)Nc1ccc(-c2nc3cc(C)ccc3o2)cc1	5.1*	136*	4	190*	99	-39
O=C(COC(=O)CSc1ccc2ccccc2c1Br)NC1CC1	1	103	-2	2	103	-3
CCc1cc(C(=O)N2CCCC(CCC(=O)NCc3cccc(OC)c3)C2)no1 (stereo unspecified)	1.5	106	6	-8	99	-8
c1ccc(-c2csc3ncnc(NCC4COc5ccccc5O4)c23)cc1 (stereo unspecified)	1.2	64	84*	-19	31	38*
O=C(/C=C\c1ccccc1OC(=O)c1ccccc1F)c1cc2ccccc2o1	4.3*	96	-17	87	118	4
O=C(/C=C\Nc1ccccn1)c1ccccc1	3.5*	59	85*	157*	33	45*
O=C(O)c1cn(-c2ccc(F)cc2)c(=O)c2ccccc12	1.3	100	-15	4	113	0
Cc1cc(=O)n2[nH]c(-c3ccc(C(C)(C)C)cc3)cc2n1	5.1*	106	7	16	92	-6
Cc1nc(Nc2ccc(C(=O)O)cc2)sc1-c1ccccc1	.	131*	72*	160*	41	-33
NS(=O)(=O)c1ccc(NC(=O)COC(=O)c2ccc3c(c2)OCCO3)cc1	1.1	98	-3	15	104	1
O=C(NN=C1C2CC3CC1CC(Cl)(C3)C2)c1ccccn1	1.6	121	-7	159*	107	-24
CCOC(=O)c1c(C)oc2c1c1c(c3ccccc32)OCN(Cc2cccnc2)C1	4.7*	106	-26	77	126	-7
CC(=O)c1cnc2cc(C)nn2c1C	1	112	-8	-1	112	-13
Cc1ccccc1-c1nc2sc3c(c2c(=O)n1N)CCCC3	1.5	146*	-8	150*	104	-50
COc1ccc(-c2nc(CN(CC3CCC(=O)N3)C(C)C)c(C)o2)c(C)c1C (stereo unspecified)	1	94	-3	-6	105	5
CSc1nc2ccc3nc(NC(=O)c4cccs4)sc3c2s1	1.2	123	16	22	88	-25
Cc1nc(C(Cl)(Cl)Cl)nc2[nH]ccc(=O)c12	1.2	97	5	-2	102	2
Clc1ccc(/C=N/Nc2nn[nH]n2)cc1	1.4	95	2	7	101	3
CCOc1ccccc1NC(=S)N(CCC(C)C)C1CCN(C(C)=O)CC1	1.3	95	18	-15	93	5
COc1cc(/C(C)=N/NC(=O)CSc2nncn2C)ccc1OCc1ccccc1Cl	1	129*	11	27	91	-32
CCOC(=O)/C(=C\c1ccc(OC(F)F)cc1)C1=Nn2c(nnc2-c2ccc(Cl)cc2)SC1	8.3*	96	5	-34	98	5
SMILES	NF-kB neuron act	STAT1 activator	STAT3 inh	APP 5'UTR act	STAT3 activator	STAT1 inh
COc1ccc(C(=O)Nc2ccc(Cl)cn2)cc1Cl	2.9	140*	9	92	95	-43
COc1ccc(NC(=S)NNC(=O)CNc2ccc(Cl)cc2)cc1	1	113	-8	-4	107	-17
Cc1ccc2nc3sc(C(=O)N4CCOCC4)c(N)c3cc2c1	1.6	54	90*	192*	29	50*
O=C(CCCc1ccccc1)Nc1cccnc1Cl	1.2	108	11	19	99	-10
COc1cccc(C2C(C(C)=O)=C(O)C(=O)N2CCNCCO)c1 (stereo unspecified)	1	98	7	-3	99	2
O=C(Nc1ccc2nsnc2c1)C1CC1	0.97	104	16	-2	88	-6
Cn1c(=O)c(C(=O)NCC2CCCO2)c(O)c2ccccc21 (stereo unspecified)	2.4	129*	-15	20	115	-34
CC(=O)NCCOc1ccc2oc3ccccc3c2c1	2.2	130*	6	17	98	-33
COc1ccc(NC(=O)NCCC2=CCCCC2)cc1	2.9	129*	-3	53	106	-31
CCN1C/C(=C/c2ccc(N3CCOCC3)cc2)C(=O)/C(=C/c2ccc(N3CCOCC3)cc2)C1	5.3*	103	-6	-7	111	-3
CCOC(=O)N=Nc1c(O)n(CC(=O)OC)c2ccccc12	1.3	96	11	4	100	3
Nc1ccc(Nc2nc(-c3ccncc3)cs2)cc1	1.6	112	13	40	91	-13
CCCc1cc(=O)[nH]c(SCCCCN2C(=O)c3ccccc3C2=O)n1	0.92	97	-7	-9	107	4
Oc1ccc(/C=N/Nc2ccccc2)cc1	1.3	90	2	-2	101	10
O=C(NCc1cccnc1)C(=O)Nc1nc2ccccc2s1	1.5	139*	-5	7	105	-41
C=CCOC(=O)C1=C[C@H](c2ccccc2)[C@@H](CCCO)[C@H](OCC)O1	1	87	.	11	.	16
Cc1cc(C)cc(NC(=S)Nc2ccccn2)c1	1.1	96	-26	12	127	4
CCC(=O)c1ccc(OCc2ccccc2)c(OC)c1	2	129*	-10	71	108	-33
c1ccc(-c2noc(CC3CCCCC3)n2)nc1	3	133*	17	133	91	-38
COc1ccccc1Nc1nc(N)nc(-c2cc3ccccc3o2)n1	1.2	117	8	31	98	-18
COc1ccc(/C=N/OCC(=O)Nc2nc3ccccc3s2)cc1	1	106	-1	2	104	-7
CNS(=O)(=O)c1ccc(NC(=O)c2cncc(Br)c2)cc1	1.1	100	18	9	88	-3
O=C(Nc1nc(-c2ccc(Cl)s2)cs1)c1ccco1	2.2	130*	11	70	93	-32
O=C(/C=C/c1ccccc1)NCCC1=CCCCC1	2.9	148*	-12	44	112	-54
